Data from ChEMBL document CHEMBL4052819 (2017).
≈ marks a conversion by molar mass, not a printed value. Calls of active or inactive are those of the source. The rule behind the calls is not given here. Non-standard residues stand in square brackets, D forms with d. Residues, ends and D or L forms follow the SMILES beside them. Cha = N[C@@H](CC1CCCCC1)C(=O)O; Dab = NCC[C@H](N)C(=O)O

Legend:
[1] = test system: Klebsiella pneumoniae; test: Antibacterial activity against polymyxin-resistant Klebsiella pneumoniae AR 0109 after 18 to 20 hrs by broth microdilution method
[2] = test system: Escherichia coli; test: Antibacterial activity against Escherichia coli ATCC 25922 after 18 to 20 hrs by broth microdilution method; type: functional
In short: (§1)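 Broth microdilution in tryptic soy broth: 2-fold dilutions mixed 1:1 with ~1.5 × 10^5 CFU/mL inoculum, final 0.5–32 μg/mL; 37 °C, 18–20 h. MIC taken as lowest concentration giving no visible growth. At least three independent experiments, one replicate each.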

[3] = test system: Pseudomonas aeruginosa; test: Antibacterial activity against Pseudomonas aeruginosa ATCC 27853 after 18 to 20 hrs by broth microdilution method; type: functional
In short: as §1

[4] = test system: Escherichia coli; test: Antibacterial activity against polymyxin-resistant Escherichia coli UAMS-ECPR1 after 18 to 20 hrs by broth microdilution method; type: functional
In short: (§2)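 Broth microdilution in tryptic soy broth: 2-fold dilutions mixed 1:1 with ~1.5 × 10^5 CFU/mL bacterial suspension in TSB, final 0.5–32 μg/mL, 37 °C for 18–20 h. MIC = lowest concentration with no visible growth. At least three independent experiments, one replicate each.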

[5] = test system: Enterococcus faecium; test: Bactericidal activity against Enterococcus faecium ATCC 19434; type: functional; conditions: read-out: MBC99.9
In short: (§3)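 MBC from MIC plates at end point: 50 μL from each well with no visible growth plated on tryptic soy agar and counted. MBC taken as lowest concentration giving ≥99.9% fall in viable count relative to initial inoculum. Three independent experiments, one replicate each.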

[6] = test system: Pseudomonas aeruginosa; test: Induction of cytoplasmic membrane depolarization in Pseudomonas aeruginosa ATCC 27853 at >= 16 ug/ml by DiSC3(5) probe-based fluorescence assay; type: functional
[7] = test system: Pseudomonas aeruginosa; test: Bactericidal activity against Pseudomonas aeruginosa ATCC 27853 at 8 ug/ml after 2 hrs by time-kill assay relative to control; type: functional
In short: (§4)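 Time-kill at 8, 16 and 32 μg/mL; survivors counted on tryptic soy agar at 0, 2, 4, 6 and 24 h. Three independent experiments, one replicate each.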

[8] = test system: Acinetobacter baumannii; test: Antibacterial activity against carbapenem-resistant Acinetobacter baumannii clinical isolate expressing beta-lactamase OXA-23, 24/40 after 18 to 20 hrs by broth microdilution method; type: functional
In short: as §2

[9] = test system: Staphylococcus aureus; test: Bactericidal activity against Staphylococcus aureus ATCC 29213 at 8 ug/ml after 24 hrs by time-kill assay; type: functional
In short: as §4

[10] = test system: Staphylococcus aureus; test: Induction of cytoplasmic membrane depolarization in Staphylococcus aureus ATCC 29213 at >= 16 ug/ml by DiSC3(5) probe-based fluorescence assay; type: functional
In short: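 S. aureus ATCC 29213 grown in TSB at 37 °C with shaking (200 rpm) for ~5 h after 1/100 dilution of an overnight culture. Cells washed twice in 5 mM HEPES (pH 7.2) with 5 mM glucose and resuspended in the same buffer. Loaded with 0.5 μM DiSC3(5) for 15 min at room temperature, then 100 mM KCl added. Compound given at 8–64 μg/mL final. Fluorescence read at ex 622/em 670 nm. Three independent experiments, ANOVA with Tukey HSD.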

[11] = test system: Pseudomonas aeruginosa; test: Antibiofilm activity against Pseudomonas aeruginosa ATCC 27853 established catheter-associated biofilm model at 40 times MIC after 72 hrs relative to control; type: functional
[12] = test system: Enterobacter cloacae; test: Antibacterial activity against carbapenem-resistant Enterobacter cloacae clinical isolate expressing beta-lactamase KPC-3, TEM1 after 18 to 20 hrs by broth microdilution method; type: functional
In short: as §2

[13] = test system: Staphylococcus aureus; test: Antibiofilm activity against methicillin-resistant Staphylococcus aureus LAC established catheter-associated biofilm model at 5 times MIC after 72 hrs relative to control; type: functional
[14] = test system: Staphylococcus aureus; test: Antibiofilm activity against methicillin-resistant Staphylococcus aureus LAC established catheter-associated biofilm model at 20 times MIC after 72 hrs relative to control; type: functional
[15] = test system: Staphylococcus aureus; test: Bactericidal activity against Staphylococcus aureus ATCC 29213 at 32 ug/ml after 4 hrs by time-kill assay relative to control; type: functional
In short: as §4

[16] = test system: Staphylococcus aureus; test: Bactericidal activity against Staphylococcus aureus ATCC 29213 at 16 ug/ml after 4 hrs by time-kill assay relative to control; type: functional
In short: as §4

[17] = test system: Klebsiella pneumoniae; test: Antibacterial activity against carbapenem-resistant Klebsiella pneumoniae clinical isolate expressing beta-lactamase NDM, OXA-181 after 18 to 20 hrs by broth microdilution method; type: functional
In short: as §2

[18] = test system: Escherichia coli; test: Antibacterial activity against Escherichia coli ATCC 25922 in presence of 100% serum after 24 hrs by broth microdilution method; type: functional; conditions: ATCC 25922, 24 h
In short: (§5)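 Serum stability: compound added to 100% human serum at final 64 μg/mL, held at 37 °C, sampled at 0, 6, 12 and 24 h. […] Residual activity compared with untreated control.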

[19] = test system: Acinetobacter baumannii; test: Bactericidal activity against Acinetobacter baumannii ATCC 19606; type: functional; conditions: ATCC 19606 = CIP 70.34 = JCM 6841, read-out: MBC99.9
In short: as §3

[20] = test system: Enterobacter cloacae; test: Antibacterial activity against carbapenem-resistant Enterobacter cloacae clinical isolate expressing beta-lactamase NDM after 18 to 20 hrs by broth microdilution method; type: functional
In short: as §2

[21] = test system: Pseudomonas aeruginosa; test: Bactericidal activity against Pseudomonas aeruginosa ATCC 27853; type: functional; conditions: read-out: MBC99.9
In short: as §3

[22] = test system: Escherichia coli; test: Antibacterial activity against polymyxin-resistant Escherichia coli UAMS-ECPR2 after 18 to 20 hrs by broth microdilution method; type: functional
In short: as §2

[23] = test system: Staphylococcus aureus; test: Antibacterial activity against Staphylococcus aureus ATCC 29213 after 18 to 20 hrs in presence of 95% serum by broth microdilution method; type: functional
In short: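 Same microdilution with human serum as medium: compound 2-fold diluted in 100% serum, mixed 1:1 with 90% serum holding ~1.5 × 10^5 CFU/mL, giving 95% serum and final 0.5–64 μg/mL. MIC read as no visible growth after incubation as for the broth test.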

[24] = test system: Escherichia coli; test: Bactericidal activity against Escherichia coli ATCC 25922; type: functional; conditions: read-out: MBC99.9
In short: as §3

[25] = test system: Staphylococcus aureus; test: Bactericidal activity against methicillin-resistant Staphylococcus aureus ATCC 43300; type: functional; conditions: read-out: MBC99.9
In short: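 MBC taken at the end of the MIC test: 50 μL from each well without visible growth plated on tryptic soy agar. MBC = lowest concentration giving ≥99.9% reduction in viable cells relative to the initial inoculum. Three independent experiments, one replicate each.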

[26] = test system: Staphylococcus aureus; test: Antibacterial activity against methicillin-resistant Staphylococcus aureus ATCC 43300 after 18 to 20 hrs by broth microdilution method; type: functional
In short: as §2

[27] = test system: Escherichia coli; test: Antibacterial activity against polymyxin-resistant Escherichia coli AR 0494 expressing mcr1 after 18 to 20 hrs by broth microdilution method; type: functional
In short: as §2

[28] = test system: Enterococcus faecium; test: Antibacterial activity against Enterococcus faecium ATCC 19434 after 18 to 20 hrs by broth microdilution method; type: functional
In short: as §1

[29] = test system: Staphylococcus aureus; test: Antibacterial activity against Staphylococcus aureus ATCC 29213 after 18 to 20 hrs by broth microdilution method; type: functional
In short: as §1

[30] = test system: Escherichia coli; test: Antibacterial activity against Escherichia coli ATCC 25922 in presence of 100% serum measured immediately post compound addition in serum by broth microdilution method; type: functional
In short: as §5

[31] = test system: Staphylococcus aureus; test: Antibacterial activity against methicillin-resistant Staphylococcus aureus LAC; type: functional

SMILES: CC(C)C[C@H](NC(=O)[C@@H](Cc1ccccc1)NC(=O)[C@H](CCN)NC(=O)[C@H](Cc1ccccc1)NC(=O)[C@H](CCN)NC(=O)[C@@H](N)CC1CCCCC1)C(=O)N[C@@H](CCN)C(=O)N[C@H](CC(C)C)C(=O)N[C@@H](Cc1ccccc1)C(=O)N[C@@H](CO)C(N)=O (H-[Cha][Dab]F[Dab][dF]L[Dab][dL]FS-NH2)
- MIC [1]: 4 to 8 µg/mL (≈ 3.26 to 6.53 µM)
- MIC [2]: 0.5 to 1 µg/mL (≈ 0.408 to 0.816 µM)
- MIC [3]: 0.5 to 1 µg/mL (≈ 0.408 to 0.816 µM)
- MIC [4]: < 0.5 µg/mL
- MBC [5]: 16 µg/mL (≈ 13.1 µM)
- Activity [6]: Active
- Activity [7]: 2.2 deltalog10CFU/ml
- MIC [8]: 0.5 µg/mL (≈ 0.408 µM)
- Activity [9]: inactive
- Activity [10]: Active
- Activity [11]: 2.6 deltalog10CFU/ml
- MIC [12]: 0.5 µg/mL (≈ 0.408 µM)
- Activity [13]: 3 deltalog10CFU/ml
- Activity [14]: 5 deltalog10CFU/ml
- Activity [15]: 5.4 deltalog10CFU/ml
- Activity [16]: 3.1 deltalog10CFU/ml
- MIC [17]: 0.5 to 2 µg/mL (≈ 0.408 to 1.63 µM)
- MIC [18]: 8 µg/mL
- MBC [19]: 4 to 8 µg/mL (≈ 3.26 to 6.53 µM)
- MIC [20]: 0.5 µg/mL (≈ 0.408 µM)
- MBC [21]: 2 to 4 µg/mL (≈ 1.63 to 3.26 µM)
- MIC [22]: < 0.5 µg/mL
- MIC [23]: 32 µg/mL
- MBC [24]: 8 to 16 µg/mL (≈ 6.53 to 13.1 µM)
- MBC [25]: 8 µg/mL (≈ 6.53 µM)
- MIC [26]: 4 µg/mL (≈ 3.26 µM)
- MIC [27]: 0.5 µg/mL (≈ 0.408 µM)
- MIC [28]: 8 µg/mL (≈ 6.53 µM)
- MIC [29]: 2 to 4 µg/mL (≈ 1.63 to 3.26 µM)
- MIC [30]: 4 to 8 µg/mL
- MIC [31]: 8 µg/mL (≈ 6.53 µM)
